Screening results: PubChem BioAssay, several laboratories
HCT116 PTEN-null = growth suppression of PTEN-null HCT116, primary screen, cell-based, CellTiter-Glo. 1.2% of 140,000 active. AID 827, 2007. viability, % at 10 µM. HCT116 PTEN-null viability, 60 h; stronger effect = lower value;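 active = viability at or below a set limit, 4 SD under the median of all tested compounds, cut at about 3.7% in these data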;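 also: PTEN knockout HCT116 line with beta catenin targeted HCT116 as companion control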
Autophagy HCS = autophagy modulators in MEF cells, primary screen, imaging, high-content, MEF GFP-LC3 | MEF GFP-LC3 puncta imaging; test concentration mostly 10 µM | calls only at 10 µM (by protocol) | 0.98% of 190,000 active | AID 463193, 2010;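 active = percentage of spot-positive cells more than 3 SD above its plate mean, without a fluorescence outlier flag or 80% toxicity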;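 also: spot-positive cell cutoff set from DMSO-treated cells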
Lmaj promast = Leishmania major promastigote growth inhibition, primary screen. inhibition, % at 10 µM. Leishmania major promastigotes, resazurin fluorescence viability. 9% of 200,000 active. AID 1063, 2008; in the data active = inhibition above about 50%;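 also: promastigotes grown with compound for 44 hours at 28 °C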
Dynein cargo inh = inhibitors of GR-EGFP nuclear translocation, primary screen, dynein cargo transport inhibitor project, imaging, high-content, 3617.4 mouse cells; test concentration mostly 20 µM; stimulated with dexamethasone, 1 µM; stronger effect = lower value; z-score, hits read low; 0.47% of 220,000 active;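 active = plate z-score of nuclear minus cytoplasmic receptor signal below a set negative limit, without overly bright fluorescence or cell loss, cut at about -3.5 in these data, passing the limit was not always enough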;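 also: z-score of nuclear minus cytoplasmic ring GR-EGFP intensity difference per well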
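Buffer or medium – tet-free medium with charcoal-stripped serum · Signal – automated 10x imaging of fixed Hoechst-stained cells · Also added – dexamethasone agonist, 1.0 µM final, for 30 min · Incubation – induction 48 h, compound 1 h, agonist 30 min · Read-out – GR-EGFP nuclear translocation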
bCat KO growth = primary screen for growth suppressors in beta-catenin knockout HCT116 cells (colon tumor, human) | AID 818, 2007 | 1.5% of 140,000 active | viability, % at 10 µM | HCT116 beta-catenin knockout viability, CellTiter-Glo, 60 h; stronger effect = lower value;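 active = viability at or under a set limit, the compound median less 4 SD, cut at about 6% in these data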;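 also: 0% = Hyamine 1622 control at 20 µM and 100% = untreated cell control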
* hit, by the source's call; i = inactive; nt = no result shown; + = active, no number. An excerpt weighted towards active compounds, which were near 9.2% of everything screened.

SMILES	HCT116 PTEN-null	Autophagy HCS	Lmaj promast	Dynein cargo inh	bCat KO growth
COc1ccc(/C=C2\SC(=O)N(CCNC(=O)C3CCN(S(=O)(=O)c4cccs4)CC3)C2=O)cc1	93	i	64*	-1.2	94
Cn1nc(-c2ccccc2)cc1NC(=O)c1cccs1	nt	nt	nt	0.55	nt
O=[N+]([O-])c1cccc2c3c([nH]c12)CCCC3	nt	nt	nt	-1	nt
O=C(COC(=O)c1oc2ccccc2c1COc1ccccc1)NCCN1C(=O)CSC1=O	94	i	-1	0.0023	90
COc1ccc(OCCn2c(=N)n(CCO)c3ccccc32)cc1	84	i	-1	-0.23	75
CCNC(=S)NNC(=O)c1ccccc1OC(F)F	99	i	4	1.1	99
COc1ccccc1C(=O)NNC(=S)NC(=O)c1sc2ccccc2c1Cl	21	i	54*	-0.066	28
Cc1cccc(C(=O)NC(NC(=S)Nc2ccc(S(N)(=O)=O)cc2)C(Cl)(Cl)Cl)c1 (stereo not drawn)	88	i	54*	0.23	84
C=C(C)C1CC=C(C)/C(=N/NC(=O)c2cccc([N+](=O)[O-])c2)C1 (stereo not drawn)	86	i	100*	-0.66	90
C/C(=C\c1ccc2c(c1)OCO2)C(=O)c1c(C)cc(C)[nH]c1=O	nt	i	-2	-0.091	nt
Clc1cccc(Cl)c1-c1nnc2cccc(Cl)n12	99	i	-2	0.079	91
N/C(CSc1ncccc1C(F)(F)F)=N\O	nt	nt	nt	-0.96	nt
Cc1ncc(CN2CCN(CCc3ccccc3)C(CCO)C2)s1 (stereo not drawn)	nt	i	63*	0.16	nt
O=C(Oc1coc(CSc2ncccn2)cc1=O)c1cccc([N+](=O)[O-])c1	nt	i	-7	-0.65	nt
O=C1N(CN2CCN(Cc3ccccc3)CC2)c2ccccc2C12OCCCO2	nt	i	0	-0.32	nt
COc1ccc(C(CC(=O)Nc2ccccc2OC)n2cccc2)cc1 (stereo not drawn)	70	i	54*	0.41	67
CS(=O)(=O)N(Cc1ccccc1)c1ccc(C(=O)N2CCN(c3cccc(Cl)c3)CC2)cc1	17	i	73*	-0.23	14
O=c1cc(-c2ccc(Cl)cc2)[nH][nH]1	110	i	-6	-0.92	97
O=[N+]([O-])c1ccccc1NCCNS(=O)(=O)c1ccc(Cl)cc1	92	i	31	0.12	94
c1ccc(Nc2nc3ccccc3[nH]2)nc1	64	i	100*	-0.45	54
O=C(NC1(C(=O)NC2CCCC2)CCCCC1)c1ccc2c(c1)OCO2	92	i	57*	0.63	94
OC(Cc1cccnc1)(Cc1cccnc1)c1cc2ccccc2[nH]1	89	i	55*	0.24	97
Cc1ccccc1OCC(O)Cn1c2ccccc2c2ccccc21 (stereo not drawn)	57	i	91*	-0.81	65
CCSc1nnc(-c2ccc(Cl)cc2)c2ccccc12	47	i	3	-0.89	45
CCOc1ccc2nc(NC3=NC(C)(C)C=C(C)N3)nc(C)c2c1	12	i	98*	1.3	5.0*
SMILES	HCT116 PTEN-null	Autophagy HCS	Lmaj promast	Dynein cargo inh	bCat KO growth
Cc1cnc(CNC(=O)c2ccc(OC3CCN(C(=O)C4CC4)CC3)cc2)cn1	nt	i	-6	-0.73	nt
CCOc1cc(/C=N/O)ccc1OCc1ccc(F)cc1	93	i	37	0.31	96
CCCCCCCCSc1nnc(CSc2nc3nc(C)cc(C)n3n2)o1	55	i	67*	0.36	42
C#CCOCCOCCOCCNc1nc(N2CCN(C(=O)[C@H](CCCCN)n3cc([C@@H](N)CO)nn3)CC2)nc(N2CCN(C(=O)[C@H](Cc3cc4ccccc4[nH]3)n3cc([C@@H](N)CC(C)C)nn3)CC2)n1	nt	i	0	-1.5	nt
Clc1ccc(/C=C/c2nc3ccccc3[nH]2)c(Cl)c1	10	i	37	-0.9	14
CCOC(=O)c1ccc(S(=O)(=O)N2CCN(C3CCCC3)CC2)cc1	nt	i	90*	0.058	nt
CCOc1ccc(Nc2nc(N3CCCCC3)nc(N3CCCCC3)n2)cc1	78	i	59*	0.44	75
Cc1ccc(NC(=S)NCCN(C2CCCCC2)C2CCCC2)cc1C	nt	i	64*	0.92	nt
C/C(=N\Nc1cc(-c2ccccc2)nc(-c2ccccc2)n1)c1ccc(O)c(C)c1	2.0*	i	13	0.14	11
CCOc1ccc(CCNC(=O)COC(=O)c2ccccc2O)cc1OCC	nt	i	82*	-0.32	nt
Cc1ccccc1N=C/C=C1\N(C)c2ccccc2C1(C)C	60	i	97*	-0.9	59
Cc1cc2nc(-c3ccc(SCc4ccccn4)nc3)[nH]c2cc1C	nt	i	64*	1.6	nt
O=S(=O)(Nc1cccc(-c2cn3cccnc3n2)c1)c1ccc(F)cc1	100	i	71*	0.1	91
COC(=O)c1cccc(C23CC4(C2)[C@H](CN(Cc2ccc(C(F)(F)F)cc2)[C@@H]4c2ccccc2)C3c2ccc(C(F)(F)F)cc2)c1 (stereo partly drawn)	nt	nt	nt	0.32	nt
COc1ccc(S(=O)(=O)c2c(N)n(Cc3ccco3)c3nc4ccccc4nc23)cc1	68	i	72*	-0.64	67
Cc1nc2ccccn2c1C(=O)/C=C/c1cccc([N+](=O)[O-])c1	nt	+	98*	-2.5	nt
CS(=O)(=O)N1CCN(Cc2ccc([N+](=O)[O-])cc2)CC1	nt	i	-2	1.5	nt
C/C(=N\Nc1ncc(Cl)cc1Cl)c1ccccn1	nt	i	100*	-0.79	nt
CCOc1cc(S(=O)(=O)N2CCN(CC)CC2)ccc1Cl	89	i	90*	-0.39	76
CCN1CCN(CC(O)COc2cccc(OC)c2)CC1 (stereo not drawn)	98	i	2	-1.2	93
Cc1ccnc(N/C=C(/NC(=O)c2ccccc2)C(=O)N/N=C\c2ccc(Cl)cc2)n1	nt	nt	nt	1	nt
COc1cc(/C=C2\SC(N3CCc4ccccc4C3)=NC2=O)cc(OC)c1OC	85	i	54*	-0.91	78
CC(C)/C=C1\CC/C(=C\c2cccnc2)C1=O	nt	i	54*	-3.2	nt
Cc1ccccc1NC(=O)CSc1ccc(-c2ccco2)nn1	95	i	-1	0.15	85
CCc1ccc(-c2cc(C(=O)Nc3c(C)n(C)n(-c4ccccc4)c3=O)c3ccccc3n2)s1	49	i	31	-0.19	57
COc1cccc(NS(=O)(=O)c2nc3nc(C)cc(C)n3n2)c1	92	i	-4	-0.19	102
N#C/C(=C/c1ccc(Sc2nc3ccccc3[nH]2)o1)c1cccc(F)c1	69	i	16	3.2	75
